Kir21 inh: inhibitors of mouse Kir2.1 inward-rectifier potassium channel | HEK293-Kir2.1, FluxOR thallium flux fluorescence; hits give low values | actives 0.85% (n = 310,000) | B-score at 10 µM | P35561;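 active = fluorescence ratio B-score at or below minus 3 SD of library scores, with starting-brightness B-score within 2 SD, cut at about -4.2 in these data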;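 note: channel flux triggered by added potassium and thallium sulfate stimulus; B-score of peak minus minimum fluorescence over baseline after thallium stimulus; more negative B-score means stronger Kir2.1 block with less thallium influx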
TRPC4 act: TRPC4 (mouse) channel activation; B-score at 10 µM; HEK293 TRPC4beta/mu-opioid, Fluo4 calcium fluorescence; hits give high values; actives 0.49% (n = 310,000); AID 2237; Q9QUQ5;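 active = B-score above 5 SD of library B-scores, and initial fluorescence ratio not above library mean plus 5 SD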;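 note: positive B-score marks a calcium rise read as TRPC4 activation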
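Material: HEK293 stable line with TRPC4beta plus mu-opioid receptor; technique: Fluo4 calcium-sensitive dye fluorescence, kinetic, 1 Hz baseline; timing: Fluo4 dye loading 45 min at room temperature, 110 s recording; controls: assay buffer as low control, maximal DAMGO as high control; read-out: integrated baseline-normalised fluorescence ratio, converted to per-well B score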
TRPC4 inh: TRPC4 (mouse) channel inhibition. HEK293 TRPC4beta/mu-opioid, DAMGO-evoked Fluo4 calcium flux; hits give low values. B-score at 10 µM. actives 0.39% (n = 300,000). AID 2247;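 active = B-score over 3 SD under the library average, no early fluorescence shift, positive overall ratio signal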
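Assay system: HEK293 cells with stable TRPC4beta plus mu-opioid receptor expression. Dosing: single dose. Measured by: Fluo4 Ca2+ flux fluorescence. Also added: DAMGO in two steps, submaximal then maximal. Read-out: B score from integrated Fluo4 fluorescence ratio.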
TRPC4 potent: allosterically enhances the mouse TRPC4 cation channel | Q9QUQ5 | HEK293 TRPC4beta/mu-opioid, DAMGO EC20, Fluo-4 Ca2+ flux; hits give high values | B-score at 10 µM | actives 0.42% (n = 310,000);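 active = B-score of calcium response area above 5 SD of library B-scores, with initial fluorescence ratio within 5 SD of library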;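 note: B-score of integrated fluorescence ratio over time as area under calcium response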
TRPC6 activator: activators of mouse TRPC6 channel; HEK293-TRPC6 membrane potential dye fluorescence; hits give high values; AID 2550; actives 0.13% (n = 310,000); Q61143; B-score at 10 µM;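 active = B-score of the integrated fluorescence ratio above library mean plus 3 SD, and starting fluorescence ratio within library mean plus 5 SD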;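 note: higher score means more depolarization so channel activation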
Target sequence (Q61143 whole entry, looked up): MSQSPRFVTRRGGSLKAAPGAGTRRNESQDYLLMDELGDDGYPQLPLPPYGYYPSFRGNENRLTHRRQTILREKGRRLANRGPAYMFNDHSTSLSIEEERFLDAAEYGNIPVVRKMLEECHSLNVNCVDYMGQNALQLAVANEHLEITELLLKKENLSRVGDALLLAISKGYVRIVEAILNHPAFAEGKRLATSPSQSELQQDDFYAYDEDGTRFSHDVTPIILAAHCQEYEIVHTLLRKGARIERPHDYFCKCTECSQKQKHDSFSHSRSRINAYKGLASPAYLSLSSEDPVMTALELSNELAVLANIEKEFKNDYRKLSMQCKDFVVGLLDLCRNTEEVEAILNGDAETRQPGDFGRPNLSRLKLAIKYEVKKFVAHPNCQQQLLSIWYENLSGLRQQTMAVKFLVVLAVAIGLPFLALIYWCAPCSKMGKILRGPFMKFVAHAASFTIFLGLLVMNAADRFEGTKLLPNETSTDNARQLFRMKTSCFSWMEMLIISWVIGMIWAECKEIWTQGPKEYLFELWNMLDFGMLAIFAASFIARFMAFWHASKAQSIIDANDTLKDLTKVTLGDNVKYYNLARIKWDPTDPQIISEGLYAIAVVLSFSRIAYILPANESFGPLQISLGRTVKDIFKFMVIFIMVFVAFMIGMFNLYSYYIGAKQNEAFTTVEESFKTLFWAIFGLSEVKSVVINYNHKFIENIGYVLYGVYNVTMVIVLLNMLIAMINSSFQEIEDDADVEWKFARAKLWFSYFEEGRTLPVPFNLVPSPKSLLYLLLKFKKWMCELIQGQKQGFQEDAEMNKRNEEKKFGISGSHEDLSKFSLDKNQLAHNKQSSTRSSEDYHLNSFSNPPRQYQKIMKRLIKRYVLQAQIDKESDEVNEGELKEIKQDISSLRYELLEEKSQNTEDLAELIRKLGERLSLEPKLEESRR
TRPC6 inh: inhibitors of mouse TRPC6 channel; B-score at 10 µM; actives 1.1% (n = 310,000); HEK293-TRPC6, membrane potential dye, ACh-evoked depolarization; hits give low values; Q61143;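 active = B-score under library mean minus 3 SD, initial fluorescence not abnormally high, positive integrated signal ratio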;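 note: B-score derived from integrated fluorescence ratio over the kinetic read; more negative B-score means stronger inhibition of depolarization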
An asterisk follows results filed as active; i = inactive. In the library only some 3% were active in any assay of this set; here they are far more common.

SMILES | Kir21 inh | TRPC4 act | TRPC4 inh | TRPC4 potent | TRPC6 activator | TRPC6 inh
O=C(COC(=O)CC(c1ccccc1)c1ccccc1)NCc1ccccc1 | -5.8* | i | i | i | i | i
CC(C)(C)c1ccc(-c2nnc3sc(-c4ccccn4)nn23)cc1 | 0.21 | i | i | 85* | i | i
COc1ccc(C(=O)NNC(=O)c2ccc(C(C)(C)C)cc2)cc1 | 0.51 | i | i | i | i | i
COc1ccc(Nc2nc(N3CCN(S(=O)(=O)N(C)C)CC3)nc3ccccc23)cc1 | -1.2 | i | i | i | i | i
COc1cccc(OCC(=O)NNC(=O)c2cccs2)c1 | 0.24 | i | i | i | i | i
Cc1nn(-c2ccc(N3CCOCC3)nn2)c(C)c1CCC(=O)Nc1ccc(F)cc1 | 0.17 | i | i | i | i | i
CCN(CC)c1ncnc2c1[nH]c1ccccc12 | -0.09 | i | -5* | i | i | i
CCOC(=O)C1=C(CNCCc2ccc(Cl)cc2)NC(=O)NC1c1cccc([N+](=O)[O-])c1 (stereo unspecified) | -1.2 | i | i | 17* | i | i
COC(=O)c1ccccc1NC(=O)CCC(=O)N1CC(C)Oc2ccc(C)cc21 (stereo unspecified) | -0.18 | i | -8* | i | i | i
CC(=O)N1CCN(Cc2nc3cc(NC(=O)COc4cccc(C)c4)ccc3n2C)CC1 | 0.11 | i | i | i | i | i
Clc1ccc(OCCCc2nc(-c3ccncc3)no2)c(Cl)c1 | -0.01 | i | -9* | i | i | i
NC(=O)COC(=O)c1c2c(nc3ccccc13)CCC2 | 0.25 | i | i | i | i | i
CCOC(=O)c1sc(-c2ccc(Cl)cc2Cl)nc1O | -1.2 | i | i | i | i | i
CCCc1c(O)nc(SCCN(CC)CC)[nH]c1=O | 1.4 | 112* | i | i | i | i
CCCCN1CC(=O)N2[C@H](c3ccc(OC)cc3)[C@@H]3C(=O)N(CC)C(=O)[C@@H]3[C@]2(Cc2ccccc2)C1=O | -0.86 | i | i | i | i | i
COC(=O)C1=C(C)N(Cc2ccccc2)C(=S)N[C@H]1c1ccccc1 | 0.51 | i | -6* | i | i | i
CC(O)(C#CCN1CCCC1)c1ccccc1 (stereo unspecified) | 0.14 | i | i | i | i | i
O=C(c1sc2ccccc2c1Cl)N(Cc1cccs1)C1CCS(=O)(=O)C1 (stereo unspecified) | -0.71 | 120* | i | i | i | i
C/C=C/Cn1c(SCCCc2ccccc2)nc2c1c(=O)[nH]c(=O)n2C | -0.07 | i | i | 86* | i | i
COc1ccc(CNC(=O)c2sc3nc4c(c(C(F)(F)F)c3c2N)CCC4)cc1 | -5.1* | i | i | i | i | i
CCOC(=O)c1c(NC(=O)c2ccccc2C)sc2c1CC(C)(C)OC2 | 0.27 | i | i | 11* | i | i
O=C(NC(C(=O)N/N=C/c1ccncc1)c1n[nH]c(=O)c2ccccc12)c1ccccc1 (stereo unspecified) | -0.27 | i | i | i | i | i
CC(C)N(C(=O)c1nn(C)c2c1CSc1ccccc1-2)C1CCCCC1 | 0.69 | i | i | i | i | i
Cc1ccc(S(=O)(=O)N2CCN3CCCC3C2)cc1 (stereo unspecified) | -1.1 | i | i | i | i | i
CCCCNC(=S)N(Cc1c(C)noc1C)c1ccccc1 | -5.4* | i | i | i | i | i
N#CC1=C(SCc2ccccc2)NC(=O)CC1c1ccc(O)cc1 (stereo unspecified) | -4.4* | i | i | i | i | i
CCc1ccc2nc(/N=C(\N)NC(=O)c3ccccc3)nc(C)c2c1 | 0.07 | i | i | i | i | i
CCOP(=O)(OCC)c1nc(-c2ccc(Cl)cc2Cl)oc1N1CCCCC1 | -0.77 | i | i | 19* | i | i

Source: PubChem BioAssay (Johns Hopkins Ion Channel Center)
